Measured values as given in ChEMBL document CHEMBL1156720, “Synthesis and antimicrobial activity of dermaseptin S1 analogues” (Bioorg Med Chem, 2008).
In brackets after ≈: the same amount, converted by molar mass. Several values for one entry are separate records, joined by “and”; a condition that tells them apart may be missing. Equal entries are not always repeated. Square brackets hold non-standard residues; d marks the D form. Peptide text beside a SMILES is read from it. 1Nal = N[C@@H](Cc1cccc2ccccc12)C(=O)O; 2Nal = N[C@@H](Cc1ccc2ccccc2c1)C(=O)O; hPhe = N[C@@H](CCc1ccccc1)C(=O)O

Legend:
[1] = tested on: Burkholderia cepacia; assay: Antibacterial activity against Burkholderia cepacia 6/06 after 24 hrs by microdilution serial twofold assay; type: functional
Procedure, shortened: (§1)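 Bacteria grown in static culture at 37 °C in Mueller Hinton broth and diluted to 5 × 10⁵ CFU/mL. Peptides were tested by twofold serial microdilution starting from 100 μg/mL, with peptide-free control wells. The MIC was the lowest concentration with no rise in turbidity after overnight incubation at 37 °C. Values are means of at least two independent experiments run in duplicate.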

[2] = tested on: Staphylococcus aureus; assay: Antibacterial activity against Staphylococcus aureus ATCC 6538P after 24 hrs by microdilution serial twofold assay; type: functional
[3] = tested on: Staphylococcus aureus; assay: Antibacterial activity against multi drug-resistant Staphylococcus aureus after 24 hrs by microdilution serial twofold assay; type: functional
Procedure, shortened: (§2)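 Mueller Hinton Broth cultures grown statically at 37 °C and diluted to 5 × 10⁵ CFU/mL. Twofold serial microdilution from 100 μg/mL peptide, final volume 200 μL, with peptide-free controls. MIC is the lowest concentration with no turbidity increase after overnight incubation at 37 °C. Means come from at least two independent experiments run in duplicate.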

[4] = tested on: Candida albicans; assay: Antifungal activity against wild type Candida albicans by broth microdilution method; type: functional
Procedure, shortened: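 Wild-strain yeast was tested in triplicate by broth microdilution following NCCLS recommendations. The MIC was the lowest peptide concentration with no increase in turbidity after overnight incubation at 37 °C.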

[5] = tested on: Staphylococcus aureus; assay: Antibacterial activity against Staphylococcus aureus Cowan 1 NCTC 8530 after 24 hrs by microdilution serial twofold assay; type: functional; conditions: Cowan 1, 24 h; procedure, shortened: as §1
[6] = tested on: Stenotrophomonas maltophilia; assay: Antibacterial activity against Stenotrophomonas maltophilia FC after 24 hrs by microdilution serial twofold assay; type: functional; procedure, shortened: as §1
[7] = tested on: Escherichia coli; assay: Antibacterial activity against Escherichia coli HB101 after 3 hrs by microdilution serial twofold assay; type: functional; conditions: HB101, 3 h, read-out: LD50 (the source's name)
Procedure, shortened: (§3)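 Mueller Hinton Broth static cultures grown at 37 °C and diluted to 5 × 10⁵ CFU/mL. Peptides were tested by twofold serial microdilution starting from 100 μg/mL in a final volume of 200 μL, with peptide-free controls. After 3 h incubation, cultures were serially 10-fold diluted in PBS and plated on Mueller Hinton Agar. Counts were taken after 24 h at 37 °C. Value is the dose giving 50% bacterial lethality.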

[8] = tested on: Pseudomonas aeruginosa; assay: Antibacterial activity against Pseudomonas aeruginosa ATCC 15442 after 24 hrs by microdilution serial twofold assay; type: functional; conditions: ATCC 15442, 24 h
[9] = tested on: Pseudomonas aeruginosa; assay: Antibacterial activity against multi drug-resistant Pseudomonas aeruginosa after 24 hrs by microdilution serial twofold assay; type: functional; procedure, shortened: as §2
[10] = tested on: Escherichia coli; assay: Antibacterial activity against Escherichia coli HB101 after 24 hrs by microdilution serial twofold assay; type: functional; conditions: HB101, 24 h; procedure, shortened: as §1
[11] = tested on: Staphylococcus aureus; assay: Antibacterial activity against Staphylococcus aureus Cowan 1 NCTC 8530 after 3 hrs by microdilution serial twofold assay; type: functional; conditions: Cowan 1, 3 h, read-out: LD50 (the source's name); procedure, shortened: as §3
[12] = tested on: Bacillus subtilis; assay: Antibacterial activity against Bacillus subtilis ATCC 9466 after 24 hrs by microdilution serial twofold assay; type: functional; conditions: ATCC 9466, 24 h
[13] = Toxicity assessed as hemolytic activity in human red blood cells after 30 mins; type: cell-based, Erythrocyte; conditions: read-out: HD50
Procedure, shortened: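 Serially diluted peptides were incubated with 10⁸ washed human RBC (100 µL) for 30 min at 37 °C with agitation. After centrifugation at 900g for 10 min, haemoglobin in the supernatant was read at 550 nm. Distilled water gave maximal lysis. HC₅₀ is the mean from at least two independent experiments run in triplicate.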

[14] = tested on: Leishmania major; assay: Antileishmanial activity against Leishmania major MHOM/IL/67/JERICHO-2 assessed as protozoal viability after 24 hrs by dye exclusion method; type: functional
Procedure, shortened: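 Promastigotes grown at 25 °C in supplemented medium 199 containing 20% heat-inactivated FCS, then resuspended at 5 × 10⁵ viable/mL with serially diluted peptides. After 24 h at 25 °C with agitation, viable cells were counted by haemocytometer using trypan blue exclusion. LC₅₀ is the 50% survival reduction versus an untreated culture, fitted by nonlinear regression. Run in triplicate.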

[15] = tested on: Leishmania major; assay: Antileishmanial activity against Leishmania major MHOM/IL/67/JERICHO-2 after 24 hrs by dye exclusion method; type: functional
Procedure, shortened: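 Promastigotes were grown at 25 °C in medium 199 with 20% heat-inactivated FCS, penicillin/streptomycin, L-glutamine, HEPES, adenine, hemin and biotin. They were resuspended at 5 × 10⁵ viable cells/mL and exposed to serial peptide dilutions at 25 °C with agitation. Viability was counted by trypan blue exclusion in a haemocytometer.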

Molecule: CSCC[C@H](NC(=O)[C@@H](NC(=O)CNC(=O)[C@H](CC(C)C)NC(=O)[C@H](CCCCN)NC(=O)[C@H](CCCCN)NC(=O)[C@H](CC(C)C)NC(=O)[C@H](CCSC)NC(=O)[C@@H](NC(=O)[C@H](CCCCN)NC(=O)[C@H](Cc1cccc2ccccc12)NC(=O)[C@H](CC(C)C)NC(=O)[C@H](C)N)[C@@H](C)O)[C@@H](C)O)C(=O)N[C@@H](C)C(=O)N[C@@H](CC(C)C)C(N)=O (H-AL[1Nal]KTMLKKLGTMAL-NH2)
- MIC [1]: 25 µM (≈ 42.9 µg/mL)
- MIC [2]: 2.8 µM (≈ 4.8 µg/mL)
- MIC [3]: 22.5 µM (≈ 38.6 µg/mL)
- MIC [4]: 11.2 µM (≈ 19.2 µg/mL)
- MIC [5]: 11.5 µM (≈ 19.7 µg/mL)
- MIC [6]: 22.5 µM (≈ 38.6 µg/mL)
- LC50 [7]: 0.9 µM
- MIC [8]: 5.6 µM (≈ 9.61 µg/mL)
- MIC [9]: 11.2 µM (≈ 19.2 µg/mL)
- MIC [10]: 2.8 µM (≈ 4.8 µg/mL)
- LC50 [11]: 2.4 µM
- MIC [12]: 11.2 µM (≈ 19.2 µg/mL)
- HC50 at 0.5 h [13]: 75 µM

Molecule: CSCC[C@H](NC(=O)[C@@H](NC(=O)CNC(=O)[C@H](CC(C)C)NC(=O)[C@H](CCCCN)NC(=O)[C@H](CCCCN)NC(=O)[C@H](CC(C)C)NC(=O)[C@H](CCSC)NC(=O)[C@@H](NC(=O)[C@H](CCCCN)NC(=O)[C@H](Cc1ccc2ccccc2c1)NC(=O)[C@H](CC(C)C)NC(=O)[C@H](C)N)[C@@H](C)O)[C@@H](C)O)C(=O)N[C@@H](C)C(=O)N[C@@H](CC(C)C)C(N)=O (H-AL[2Nal]KTMLKKLGTMAL-NH2)
- MIC [1]: 25 µM (≈ 42.9 µg/mL)
- MIC [2]: 2.8 µM (≈ 4.8 µg/mL)
- MIC [3]: > 25 µM
- MIC [4]: 11.2 µM (≈ 19.2 µg/mL)
- MIC [5]: 11.5 µM (≈ 19.7 µg/mL)
- MIC [6]: 25 µM (≈ 42.9 µg/mL)
- LC50 [7]: 0.9 µM
- MIC [8]: 5.6 µM (≈ 9.61 µg/mL)
- MIC [9]: 11.2 µM (≈ 19.2 µg/mL)
- MIC [10]: 2.8 µM (≈ 4.8 µg/mL)
- LC50 [11]: 2.5 µM
- MIC [12]: 5.6 µM (≈ 9.61 µg/mL)
- HC50 at 0.5 h [13]: > 100 µM

Molecule: CSCC[C@H](NC(=O)[C@@H](NC(=O)CNC(=O)[C@H](CC(C)C)NC(=O)[C@H](CCCCN)NC(=O)[C@H](CCCCN)NC(=O)[C@H](CC(C)C)NC(=O)[C@H](CCSC)NC(=O)[C@@H](NC(=O)[C@H](CCCCN)NC(=O)[C@H](CCc1ccccc1)NC(=O)[C@H](CC(C)C)NC(=O)[C@H](C)N)[C@@H](C)O)[C@@H](C)O)C(=O)N[C@@H](C)C(=O)N[C@@H](CC(C)C)C(N)=O (H-AL[hPhe]KTMLKKLGTMAL-NH2)
- MIC [1]: 23 µM (≈ 38.6 µg/mL)
- MIC [2]: 5.8 µM (≈ 9.74 µg/mL)
- MIC [3]: > 46 µM
- MIC [4]: 5.8 µM (≈ 9.74 µg/mL)
- MIC [5]: 46.8 µM (≈ 78.6 µg/mL)
- MIC [6]: 23 µM (≈ 38.6 µg/mL)
- LC50 [7]: 3 µM
- MIC [8]: > 46 µM
- MIC [9]: 46 µM (≈ 77.2 µg/mL)
- MIC [10]: 11.7 µM (≈ 19.6 µg/mL)
- LC50 [11]: 9.3 µM
- MIC [12]: 23 µM (≈ 38.6 µg/mL)
- HC50 at 0.5 h [13]: > 100 µM

Molecule: CSCC[C@H](NC(=O)[C@@H](NC(=O)CNC(=O)[C@H](CC(C)C)NC(=O)[C@H](CCCCN)NC(=O)[C@H](CCCCN)NC(=O)[C@H](CC(C)C)NC(=O)[C@H](CCSC)NC(=O)[C@@H](NC(=O)[C@H](CCCCN)NC(=O)[C@H](Cc1cccc2ccccc12)NC(=O)[C@H](CC(C)C)NC(=O)[C@H](C)NC(=O)[C@@H](N)CCCCN)[C@@H](C)O)[C@@H](C)O)C(=O)N[C@@H](C)C(=O)N[C@@H](CC(C)C)C(N)=O (H-KAL[1Nal]KTMLKKLGTMAL-NH2)
- MIC [1]: 42 µM (≈ 77.4 µg/mL)
- MIC [2]: 1.3 µM (≈ 2.4 µg/mL)
- MIC [3]: 21 µM (≈ 38.7 µg/mL)
- MIC [4]: 10.5 µM (≈ 19.4 µg/mL)
- MIC [5]: 5.1 µM (≈ 9.4 µg/mL)
- MIC [6]: 21 µM (≈ 38.7 µg/mL)
- LC50 [7]: < 0.8 µM
- MIC [8]: 2.6 µM (≈ 4.79 µg/mL)
- MIC [9]: 10.5 µM (≈ 19.4 µg/mL)
- MIC [10]: 1.2 µM (≈ 2.21 µg/mL)
- LC50 [11]: 0.8 µM
- MIC [12]: 5.2 µM (≈ 9.59 µg/mL)
- HC50 at 0.5 h [13]: 80 µM

Molecule: H-ALFKTMLKKLGTMAL-NH2
- MIC [1]: > 46 µM
- MIC [2]: 23 µM
- MIC [3]: > 46 µM
- MIC [4]: 5.8 µM
- MIC [5]: > 47.1 µM
- MIC [6]: > 46 µM
- LC50 [7]: 4.5 µM
- MIC [8]: > 46 µM
- MIC [9]: > 46 µM
- MIC [10]: 23.5 µM
- LC50 [11]: 16.7 µM
- MIC [12]: 23 µM
- HC50 at 0.5 h [13]: > 100 µM

Molecule: H-ALHKTMLKKLGTMAL-NH2
- MIC [1]: > 45 µM
- MIC [2]: > 45 µM
- MIC [3]: > 45 µM
- MIC [4]: > 45 µM
- MIC [5]: > 44.9 µM
- MIC [6]: > 45 µM
- LC50 [7]: > 44.9 µM
- MIC [8]: > 45 µM
- MIC [9]: > 45 µM
- MIC [10]: > 44.9 µM
- LC50 [11]: > 44.9 µM
- MIC [12]: > 45 µM
- HC50 at 0.5 h [13]: > 100 µM

Molecule: H-ALLKTMLKKLGTMAL-NH2
- MIC [1]: > 48 µM
- MIC [2]: 24 µM
- MIC [3]: > 48 µM
- MIC [4]: 12 µM
- MIC [5]: > 47.9 µM
- MIC [6]: > 48 µM
- LC50 [7]: 6 µM
- MIC [8]: > 48 µM
- MIC [9]: > 48 µM
- MIC [10]: 23.9 µM
- LC50 [11]: 12 µM
- MIC [12]: 24 µM
- HC50 at 0.5 h [13]: > 100 µM

Molecule: H-ALWKTMLKKLGT-NH2
- LC50 [14]: 50 µg/mL and 27.1 µM
- MIC [5]: > 54 µM
- LC50 [7]: 54 µM
- MIC [10]: > 54 µM
- LC50 [11]: 54 µM
- MIC [15]: 100 µg/mL and 54.2 µM
- HC50 at 0.5 h [13]: > 100 µM

Molecule: H-ALWKTMLKKLGTM-NH2
- LC50 [14]: 50 µg/mL and 25.3 µM
- MIC [5]: > 50.6 µM
- LC50 [7]: 22.7 µM
- MIC [10]: 50.6 µM
- LC50 [11]: 50.6 µM
- MIC [15]: 100 µg/mL and 50.6 µM
- HC50 at 0.5 h [13]: > 100 µM

Molecule: H-ALYKTMLKKLGTMAL-NH2
- MIC [1]: > 45 µM
- MIC [2]: > 45 µM
- MIC [3]: > 45 µM
- MIC [4]: > 45 µM
- MIC [5]: > 46.7 µM
- MIC [6]: > 45 µM
- LC50 [7]: > 46.7 µM
- MIC [8]: > 45 µM
- MIC [9]: > 45 µM
- MIC [10]: > 46.7 µM
- LC50 [11]: > 46.7 µM
- MIC [12]: > 45 µM
- HC50 at 0.5 h [13]: > 100 µM

Molecule: H-KALWKTMLKKLGTMAL-NH2
- MIC [1]: 42 µM
- MIC [2]: 2.6 µM
- MIC [3]: > 42 µM
- MIC [4]: 10.1 µM
- MIC [5]: 20.8 µM
- MIC [6]: 21 µM
- LC50 [7]: < 0.8 µM
- MIC [8]: 5.2 µM
- MIC [9]: 21 µM
- MIC [10]: 2.6 µM
- LC50 [11]: 2.7 µM
- MIC [12]: 21 µM
- HC50 at 0.5 h [13]: > 100 µM
